# Screening data from PubChem.
# bIAP inh – intestinal alkaline phosphatase (bovine) inhibition | purified bovine IAP, CDP-star luminescence, 30 min | inhibition, % at 20 µM | 190,000 tested, under 10 active;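 active = over 50% inhibition of intestinal alkaline phosphatase at 20 µM in the single-dose screen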
#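 test system = bovine IAP enzyme | medium = DEA buffer 100 mM, pH 9.8, with MgCl2 1.0 mM, ZnCl2 0.02 mM | detection = luminescence | dosing = single compound dose of 20 µM, 2% DMSO final | incubation = 30 min reaction at room temperature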
# mIAP activ – mouse IAP activation; AID 2805; hit rate 0.24% among 330,000; muIAP, CDP-Star luminescence, 30 min; active compounds read high; 1 = vehicle-only enzyme signal, 0 = enzyme-free wells; activation factor at 10 µM;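 active = activation factor of at least 2 at 20 µM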
#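 System: mouse IAP enzyme. Reagent: CDP-Star chemiluminescent phosphatase substrate. Benchmarks: DMSO wells, no-enzyme wells. Times: 30 min enzyme-substrate-compound incubation at room temperature. Detection: luminescence from enzymatic CDP-Star hydrolysis. Doses: test compounds delivered from DMSO solution.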
# hIAP act – increases human intestinal alkaline phosphatase activity. P09923. AID 2524. activation factor at 10 µM. purified human IAP, CDP-Star luminescence, 30 min; active compounds read high; 1 = vehicle-only enzyme, 0 = enzyme-free background. hit rate 0.16% among 330,000;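 active = activation factor of the enzyme at least 2-fold when tested at 20 µM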
# Target sequence (P09923 whole entry, looked up): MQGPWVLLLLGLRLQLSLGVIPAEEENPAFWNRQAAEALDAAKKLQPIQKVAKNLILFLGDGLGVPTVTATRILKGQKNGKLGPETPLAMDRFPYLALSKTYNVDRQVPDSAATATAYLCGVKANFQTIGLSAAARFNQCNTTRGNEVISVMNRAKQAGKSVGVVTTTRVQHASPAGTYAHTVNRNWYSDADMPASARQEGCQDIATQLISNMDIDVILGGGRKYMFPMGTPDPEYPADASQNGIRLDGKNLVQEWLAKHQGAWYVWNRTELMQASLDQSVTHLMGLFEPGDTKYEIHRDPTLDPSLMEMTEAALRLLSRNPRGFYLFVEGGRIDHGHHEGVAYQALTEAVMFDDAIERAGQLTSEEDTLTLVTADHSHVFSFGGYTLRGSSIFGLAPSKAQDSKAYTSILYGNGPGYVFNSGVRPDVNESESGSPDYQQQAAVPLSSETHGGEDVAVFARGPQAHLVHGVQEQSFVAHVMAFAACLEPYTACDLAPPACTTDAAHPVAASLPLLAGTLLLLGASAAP
# mIAP block – blocks mouse intestinal alkaline phosphatase. inhibition, % at 10 µM. hit rate 0.2% among 330,000. purified mouse IAP, CDP-Star luminescence, 30 min;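 active = inhibition of at least 40% at 10 µM in the primary screen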
# bIAP act – intestinal alkaline phosphatase (bovine) activation; purified bovine IAP, CDP-star luminescence, 30 min; active compounds read high; fold of DMSO-control signal, blank-subtracted; activation factor at 20 µM; hit rate 0.17% among 200,000; AID 1016;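 active = activation factor of 2 or more at 20 µM, a signal rise over negative controls twice the positive control's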
# hIAP block – blocks human intestinal alkaline phosphatase. P09923. purified IAP, CDP-Star luminescence, 30 min. inhibition, % at 10 µM. hit rate 0.12% among 330,000;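 active = inhibition reaching a set limit with compound at 10 µM in the primary screen, cut at about 35% in these data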
# hIAP act confirm – human IAP activation confirmation. shares compounds with hIAP act. purified IAP, CDP-Star luminescence, 30 min; active compounds read low. activation (%Activity, negative = activation), % at 8.3 µM. hit rate 10% among 880. AID 434926;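 active = at least twofold enzyme activation in any of six single-dose repeats, which the averaged readout prints as negative percent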
# Hits are given with their value; - = inactive; . = not tested or not shown. Shown are actives, neighbours in structure and some others; about 0.79% of the full set was active somewhere.
SMILES,bIAP inh,mIAP activ,hIAP act,mIAP block,bIAP act,hIAP block,hIAP act confirm
COC(=O)CN1C(=O)C(O)(CC(=O)c2ccc(C)cc2)c2ccccc21 (stereo unspecified),-,-,-,-,-,37.1,-
CCc1nc2c3cnn(-c4cc(Cl)ccc4C)c3ncn2n1,-,-,-,-,-,73,-
CC(CNC(=O)CCC(=O)N1CCOc2ccc(Cl)cc21)c1ccccc1 (stereo unspecified),.,-,-,-,.,-,.
Cc1csc2c(N3CCN(C(=O)NC(C)(C)C)CC3)ncnc12,.,-,-,-,.,-,.
O=C(CSc1nc(-c2cccs2)cc(C(F)(F)F)n1)NCc1ccccc1,-,-,-,-,-,36.6,-
CCOC(=O)C(=O)N/N=C(/c1ccccc1)c1ccc(OC)cc1,.,-,-,-,.,37,-
COc1ccc2c(c1OC)C(=O)N1C2SC(C)(C)[C@H]1C(=O)NC1CC1 (stereo partly specified),.,-,-,-,.,-,.
COC(C(=O)Nc1ccccc1C(=O)N1CCOCC1)c1ccccc1 (stereo unspecified),.,-,-,-,.,-,.
CC1OC(Oc2c(-c3cc(O)c(O)c(O)c3)oc3cc(O)cc(O)c3c2=O)C(O)C(O)C1O (stereo unspecified),.,-,-,-,.,-,.
Cc1ccc(C)c(OCCC(=O)Nc2ccc3c(c2)OCO3)c1,.,-,-,-,.,-,.
CCNC(=S)NNC(=O)CSc1nc2ccccc2[nH]1,-,-,2.43,-,-,-,-
CCN(CC)C(=O)C(=O)N/N=C/c1ccc(Cl)cc1Cl,-,-,2.12,-,-,-,-
COc1ccc(CCNC(=O)c2cc(-c3cc(C)cc(C)c3O)n[nH]2)cc1OC,.,-,-,-,.,-,.
O=C(O)C1OC(Oc2c(-c3ccc(O)c(O)c3)oc3cc(O)cc(O)c3c2=O)C(O)C(O)C1O (stereo unspecified),-,-,-,-,-,71,-
Cc1ccsc1C(=O)NNC(=S)NC1CCCCC1,.,-,2.27,-,.,-,-
Cc1nc2c3ccccc3nc(NNC(=O)CCC(=O)N3CCCC(C)C3)n2n1 (stereo unspecified),.,-,2.54,-,.,-,-41.6
CCOC(=O)N1CCN(C(=O)c2ccc(Cn3c(=S)[nH]c4ccc(Br)cc4c3=O)cc2)CC1,.,-,-,-,.,-,.
O=c1c2ccccc2nc(N/N=C/c2ccc(O)cc2)n1O,-,-,-,-,-,-,.
COc1cccc(C2c3c(-c4cc(Cl)c(C)cc4O)n[nH]c3C(=O)N2Cc2cccnc2)c1 (stereo unspecified),-,-,2.37,-,-,-,-
O=c1c(O[C@@H]2O[C@H](CO)C(O)C2O)c(-c2ccc(O)c(O)c2)oc2cc(O)cc(O)c12 (stereo partly specified),.,-,-,-,.,59,-
COc1ccc(NC(=O)CCN2CCN(S(=O)(=O)c3ccc(Br)cc3)CC2)cc1,.,-,-,-,.,-,.
CN(C)c1ccc(N=Nc2ccccc2Br)cc1,.,-,-,-,.,42.0,-103.6
Cc1ccc(NC(=O)c2cc(-c3ccccc3O)n[nH]2)cc1Cl,.,-,-,-,.,-,.
O=C(/C=C/c1ccco1)NC(=S)Nc1ccccc1N1CCCC1,-,-,-,-,-,-,.
O=C(NNC(=O)c1n[nH]c(=O)c2ccccc12)c1ccc(Br)cc1,.,-,2.13,-,.,-,-
SMILES,bIAP inh,mIAP activ,hIAP act,mIAP block,bIAP act,hIAP block,hIAP act confirm
CC(Sc1ccc(Cl)cc1)C(=O)NNC(=O)c1ccccc1O (stereo unspecified),.,-,2.48,-,.,-,-
CC1CCN(S(=O)(=O)c2ccc3c(c2)CCN3C(=O)C2CCC2)CC1,.,-,-,-,.,-,.
COc1ccc(S(=O)(=O)N2CCN(CC(=O)c3ccc(O)c(O)c3)CC2)cc1,.,-,-,-,.,38.6,-
CC(=O)Nc1ccc(S(=O)(=O)NNC(=O)C(=O)NNc2ccccn2)cc1,.,-,2.85,-,.,-,-
O=C(N/N=C/c1ccc(O)c(O)c1)c1cc(-c2ccccc2)nc2ccccc12,.,-,-,-,.,77.6,-
Cc1cc(C(=O)NNC(=O)CCCCC(=O)NNC(=O)c2cc(C)[nH]n2)n[nH]1,-,-,3.54,-,-,-,-
Cc1ccc(N/C=C/C(=O)c2ccco2)c(O)c1,.,-,2.16,-,.,-,-
Cc1ccc(NC(=O)CCNS(=O)(=O)c2ccc3[nH]c(=O)oc3c2)cc1C,.,-,-,-,.,-,.
COc1ccc(OC(C)C(=O)NC2CCCCCC2)cc1 (stereo unspecified),.,-,-,-,.,-,.
CSc1ccc(S(=O)(=O)Nc2ccc(S(=O)(=O)Nc3ccc(C)cc3)cc2)cc1,-,-,-,-,-,-,.
Cc1ccsc1/C=N/Nc1ncnc2nc[nH]c12,-,-,2.26,-,-,-,-
Nc1c(N)c2ccccc2oc1=O,-,-,-,-,-,-,.
Cc1nc2c3cnn(-c4ccc(C)c(C)c4)c3ncn2n1,-,-,-,-,-,74,-
O=[N+]([O-])c1ccc(Nc2ccccc2)c2nonc12,.,-,-,-,.,38.5,-
COCc1cc(=O)[nH]c(Nc2nc3ccc(C)cc3o2)n1,-,-,2.08,-,-,-,-
Oc1ccccc1N=N/C(=N/Nc1ccccc1O)c1ccccc1,.,-,-,-,.,-,.
COc1ccc(CCNC(=O)c2ccccc2OCc2c(C)noc2C)cc1,.,-,-,-,.,-,.
COc1cc(C(=O)NNC(=O)c2cc(-c3ccccc3)n[nH]2)cc(OC)c1C,.,-,2.5,-,.,-,-
CCc1ccc(NC(=O)C2CCCN(S(=O)(=O)c3ccc4c(c3)CC(C)N4C(C)=O)C2)cc1 (stereo unspecified),.,-,-,-,.,-,.
COc1ccc(C(C(=O)NC2CCCC2)N(C(=O)c2snc(-c3ccc(F)cc3)c2N)c2ccc(F)cc2)cc1 (stereo unspecified),-,-,-,-,-,-,.
Cc1ccc(C)c(C(=O)OCC(=O)Nc2ccc(N3CCOCC3)cc2)c1,-,-,-,-,-,-,.
CC(C)n1c(SCC(=O)Nc2nncs2)nnc1-c1ccco1,.,-,-,-,.,-,.
COc1ccc(S(=O)(=O)NNC(=O)C(=O)NNc2ccccn2)cc1,.,-,3.02,-,.,-,-
COc1c(-c2ccc(O)c(O)c2)oc2cc(O)cc(O)c2c1=O,.,-,-,-,.,59.6,-
C[C@@H]1O[C@@H](Oc2c(-c3ccc(O)c(O)c3)oc3cc(O)cc(O)c3c2=O)[C@H](O)[C@H](O)[C@H]1O,.,-,-,-,.,36,-
COc1ccccc1NC(=S)NCCSc1ccc(C)cc1,-,-,-,-,-,-,.
COc1cccc(CN2CCC(n3nccc3NC(=O)CCCc3ccccc3)CC2)c1,.,-,3.28,-,.,-,-
COc1ccc(N(C)C(=O)C2CCCN2S(=O)(=O)c2cccc3nsnc23)c(OC)c1 (stereo unspecified),.,-,-,-,.,-,.
